The values that follow come from ChEMBL document CHEMBL1145054, “Enantioselective syntheses and cytotoxicity of N,O-nucleosides” (J Med Chem, 2003).

Assay [1] has as its system HL-60. The assay is described as follows: Apoptotic concentration required to cause apoptosis in 50% of HL-60 cell lines at 48 hours. Format: functional, cell-based. Conditions: Homo sapiens, HL-60, 48 h. The gist of the method: (§1)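 Cells were exposed under optimal culture conditions to 8–512 μM test agent or to control medium for the stated time. They were then stained with acridine orange, and over 600 cells were counted by fluorescence microscopy. Cells counted as apoptotic had uniformly stained nuclei with chromatin condensation and nuclear fragmentation. AC50 is the concentration giving 50% apoptosis, determined from two or more experiments.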

The test system of assay [2] is HL-60. The assay is described as follows: Cytotoxic concentration required to cause 50% toxicity in HL-60 cell lines at 48 hours. Format: functional. Conditions: Homo sapiens, HL-60, 48 h. Put shortly:
(§2)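 Cells were exposed under optimal culture conditions to 8–512 μM test agent or to control medium for the stated time. Viability was scored by trypan blue exclusion. CC50 is the concentration causing 50% toxicity, determined from two or more experiments.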

In assay [3] the test system is MOLT-3. Nature of the assay: Apoptotic concentration required to cause apoptosis in 50% of Molt-3 cell lines at 24 hours. Format: functional, cell-based. The note with it: Homo sapiens, MOLT-3, 24 h. Put shortly: as §1
In assay [4] the test system is HL-60. Nature of the assay: Cytotoxic concentration required to cause 50% toxicity in HL-60 cell lines at 24 hours. Conditions: Homo sapiens, HL-60, 24 h. Format: functional. Put shortly: as §2
The subject of assay [5] is U-937. The assay is described as follows: Cytotoxic concentration required to cause 50% toxicity in U-937 cell lines at 24 hours. Conditions: Homo sapiens, U-937, 24 h. Format: functional. The gist of the method:
as §2

Assay [6] deals with U-937. Nature of the assay: Apoptotic concentration required to cause apoptosis in 50% of U-937 cell lines at 72 hours. Format: functional, cell-based. Conditions: Homo sapiens, U-937, 72 h. Put shortly: as §1
Assay [7] deals with U-937. The assay is described as follows: Apoptotic concentration required to cause apoptosis in 50% of U-937 cell lines at 48 hours. Conditions: Homo sapiens, U-937, 48 h. Format: functional, cell-based. Put shortly:
as §1

For assay [8], the system named is U-937. Nature of the assay: Cytotoxic concentration required to cause 50% toxicity in U-937 cell lines at 72 hours. Format: functional. Conditions: Homo sapiens, U-937, 72 h. The gist of the method: as §2
Assay [9] has as its system MOLT-3. Nature of the assay: Apoptotic concentration required to cause apoptosis in 50% of Molt-3 cell lines at 48 hours. Format: functional, cell-based. Conditions: Homo sapiens, MOLT-3, 48 h. Put shortly: as §1
The test system of assay [10] is MOLT-3. The assay is described as follows: Cytotoxic concentration required to cause 50% toxicity in Molt-3 cell lines at 24 hours. Format: functional. Conditions: Homo sapiens, MOLT-3, 24 h. The gist of the method: as §2
The subject of assay [11] is THP-1. Nature of the assay: Cytotoxic concentration required to cause 50% toxicity in THP-1 cell lines at 24 hours. Format: functional. Conditions: Homo sapiens, THP-1, 24 h. Put shortly:
as §2

Assay [12] relates to THP-1. The assay is described as follows: Apoptotic concentration required to cause apoptosis in 50% of THP-1 cell lines at 24 hours. Format: functional, cell-based. Conditions: Homo sapiens, THP-1, 24 h. The gist of the method:
as §1

For assay [13], the system named is HL-60. The assay is described as follows: Apoptotic concentration required to cause apoptosis in 50% of HL-60 cell lines at 24 hours. Format: functional, cell-based. Conditions: Homo sapiens, HL-60, 24 h. The gist of the method: as §1
Assay [14] concerns MOLT-3. Nature of the assay: Cytotoxic concentration required to cause 50% toxicity in Molt-3 cell lines at 72 hours. Format: functional. The note with it: Homo sapiens, MOLT-3, 72 h. Put shortly: as §2
The test system of assay [15] is MOLT-3. The assay is described as follows: Cytotoxic concentration required to cause 50% toxicity in Molt-3 cell lines at 48 hours. Format: functional. The note with it: Homo sapiens, MOLT-3, 48 h. Put shortly: as §2
For assay [16], the system named is U-937. Nature of the assay: Apoptotic concentration required to cause apoptosis in 50% of U-937 cell lines at 24 hours. Format: functional, cell-based. Conditions: Homo sapiens, U-937, 24 h. The gist of the method: as §1
The test system of assay [17] is U-937. The assay is described as follows: Cytotoxic concentration required to cause 50% toxicity in U-937 cell lines at 48 hours. Conditions: Homo sapiens, U-937, 48 h. Format: functional. Put shortly: as §2
The test system of assay [18] is MOLT-3. Nature of the assay: Apoptotic concentration required to cause apoptosis in 50% of Molt-3 cell lines at 72 hours. Format: functional, cell-based. The note with it: Homo sapiens, MOLT-3, 72 h. Put shortly:
as §1

Molecules are shown by their SMILES.

`O=c1[nH]c(=O)n(C2CCNO2)cc1F` (stereo not drawn): the AC50 (commonly the concentration giving half of the maximal activity seen) with HL-60 [1] is greater than 1000 µM; with MOLT-3 [3], 329 µM; in the assay on U-937 [6], 3 µM; with U-937 [7] it was 123 µM; with MOLT-3 [9], 96 µM; with THP-1 [12], greater than 1000 µM. The AC50 in the assay on HL-60 [13] was greater than 1000 µM; with U-937 [16], greater than 1000 µM; in the assay with MOLT-3 [18], 13 µM. Moreover, the CC50 (commonly the concentration giving 50% cytotoxicity) is greater than 1000 µM in the assay on HL-60 [2]; greater than 1000 µM in the assay on HL-60 [4]; greater than 1000 µM in the assay on U-937 [5]; 687 µM in the assay on U-937 [8]; greater than 1000 µM in the assay on MOLT-3 [10]; greater than 1000 µM in the assay with THP-1 [11]. Also, the figures for the CC50 in the assay with MOLT-3 [14], with MOLT-3 [15] and in the assay with U-937 [17] were 366 µM, 806 µM and greater than 1000 µM, respectively.
